Test results reported in ChEMBL document CHEMBL1142626, “Insecticidal and mutagenic evaluation of two annonaceous acetogenins” (J Nat Prod, 2000).

How the values were obtained:
[1] = test system: Spodoptera littoralis; test: Antifeedant effect against Spodoptera littoralis L6 larvae assessed as relative growth rate at 10 ug, po after 72 hrs; type: functional
Procedure, shortened: (§1)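 Preweighed, newly emerged S. littoralis L6 larvae (20 per experiment) were orally cannulated with 10 µg in 2 µL DMSO; controls got solvent alone. Relative consumption and growth rates were calculated at 72 h on a dry-weight basis. Log-transformed weights were analysed by ANOVA with LSD tests.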

[2] = test system: Leptinotarsa decemlineata; test: Insecticidal activity against Leptinotarsa decemlineata assessed as mortality at 5 ug by hemolymph injection after 72 hrs; type: functional
Procedure, shortened: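 Adult L. decemlineata (20 beetles) were injected with 5 µg in DMSO through the metepimeron suture of the thorax. Beetles were kept on potato leaves. Symptoms and mortality were recorded up to 3 days, analysed by contingency tables and Abbott-corrected.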

[3] = test system: Myzus persicae; test: Insecticidal activity against Myzus persicae assessed as increase in mortality at 100 ug/cm2 observed daily for 4 days; type: functional, organism-based
Procedure, shortened: (§2)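 No-choice test: 20 boxes, each with five same-age apterous adult M. persicae (100 insects). Nymphs produced in the first 48 h were separated from adults and kept in similarly treated boxes. Both were observed daily for 4 days for mortality. Analysed by contingency tables and LSD test.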

[4] = test system: Myzus persicae; test: Antifeedant effect against Myzus persicae assessed as inhibition index at 100 ug/cm2 relative to control; type: functional; design: scale not given: the % may be the effect or the level left
Procedure, shortened: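 Choice settling test on apterous adult M. persicae: 20 boxes of 10 aphids per treatment. Settling inhibition %SI = [1 − (%aphids on treated/%aphids on control surface)] × 100.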

[5] = test system: Myzus persicae; test: Insecticidal activity against Myzus persicae assessed as offspring production at 50 ug/cm2 observed daily for 4 days; type: functional, organism-based; procedure, shortened: as §2
[6] = test system: Spodoptera littoralis; test: Antifeedant effect against Spodoptera littoralis L6 larvae assessed as relative consumption rate at 10 ug, po after 72 hrs; type: functional; procedure, shortened: as §1
[7] = test system: Spodoptera littoralis; test: Antifeedant effect against Spodoptera littoralis assessed as feeding reduction at 100 ug/cm2 relative to control; type: functional; design: scale not given: the % may be the effect or the level left
Procedure, shortened: (§3)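 Choice test on leaf disks using adult L. decemlineata or newly emerged fifth-instar S. littoralis larvae. Five to 10 plates per treatment, three insects each. Uneaten leaf-disk area was measured by scanner. %FR = [1 − (treatment/control consumption)] × 100 per arena. Where FR exceeded 50%, EC50 was taken from linear regression of %FR on log dose.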

[8] = test system: Myzus persicae; test: Insecticidal activity against Myzus persicae assessed as offspring production at 100 ug/cm2 observed daily for 4 days; type: functional, organism-based; procedure, shortened: as §2
[9] = test system: Leptinotarsa decemlineata; test: Antifeedant effect against Leptinotarsa decemlineata assessed as feeding reduction at 10 ug/cm2; type: functional, organism-based; procedure, shortened: as §3

C=C(C)[C@H]1Cc2c(ccc3c2O[C@@H]2COc4cc(OC)c(OC)cc4[C@@H]2C3=O)O1 [ROTENONE]
Activity [1]: 3.47 mg
Activity [2]: 100%
Activity [3]: Non-toxic
Activity [4]: <40%
Activity [5]: Toxic
Activity [6]: 20.88 mg
Activity [7]: >40%
Activity [8]: Toxic
Activity [9]: Toxic
